Measurements reported in ChEMBL document CHEMBL1157342, “Isolation of gelsedine-type indole alkaloids from Gelsemium elegans and evaluation of the cytotoxic activity of gelsemium alkaloids for A431 epidermoid carcinoma cells” (J Nat Prod, 2006).

System: A-431
Experiment: Cytotoxicity against human A431 cells after 48 hrs by trypan blue test
Format: functional, cell-based
Settings: A-431, 48 h
How it was run: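 A431 human epidermoid carcinoma cells were grown at 5% CO2, 37 °C, seeded in 12-well plates at 1 × 10^5 cells/well and treated at semiconfluence (about 5 × 10^5 cells/well). DMSO stocks (100 mM) were diluted in serum-free RPMI-1640 to 10 nM–100 µM final, with DMSO below 0.1%. After 48 h, cells were counted in a Bürker-Türk chamber with trypan blue. Survival was expressed as % of untreated control. EC50 was taken from three independent experiments, mean ± SEM.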

SMILES	EC50
C=C[C@]12CN(C)[C@@H]3[C@H]4CO[C@H](C[C@H]41)[C@]1(C(=O)Nc4ccccc41)[C@@H]32 [GELSEMINE]	> 100 µM
CCC1=N[C@H]2C[C@@]3(C(=O)N(OC)c4ccccc43)[C@@H]3OC[C@H]2[C@H]1[C@H]3O	> 100 µM
C/C=C1\CN(C)[C@H]2C[C@@]3(C(=O)N(OC)c4cc(OC)ccc43)[C@H]3C[C@@H]1[C@@H]2CO3	> 100 µM
CCC1=N[C@H]2C[C@@]3(C(=O)N(OC)c4ccccc43)[C@H]3C[C@@H]1[C@@H]2CO3 [GELSENICINE]	37 µM
CC[C@H]1N[C@H]2C[C@@]3(C(=O)N(OC)c4ccccc43)[C@H]3C[C@@H]1[C@@H]2CO3 [GELSEDINE]	0.35 µM
CCC1=N[C@H]2C[C@@]3(C(=O)N(OC)c4ccccc43)[C@@H]3OC[C@H]2[C@H]1[C@H]3OC(C)=O	0.25 µM
CCC1=N[C@H]2C[C@@]3(C(=O)N(OC)c4ccccc43)[C@@H]3OC[C@H]2[C@@]1(O)[C@H]3O	1.3 µM
C/C=C1\CN2[C@H]3Cc4c([nH]c5ccccc45)[C@@H]2C[C@@H]1C3(CO)C(=O)OC (some centres undefined)	> 100 µM
CC[C@H]1N[C@H]2C[C@@]3(C(=O)N(OC)c4cc(OC)ccc43)[C@H]3C[C@@H]1[C@@H]2CO3 [GELSEMICINE]	0.75 µM
CCC(=O)[C@]12N[C@H]3C[C@@]4(C(=O)N(OC)c5ccccc54)[C@H](OC[C@H]31)[C@@H]2O [GELSEMOXONINE]	> 100 µM
C=C[C@@]12CN(C)[C@H]3C[C@]14C(=Nc1ccccc14)[C@@H]1C[C@@H]2[C@@H]3CO1 [KOUMINE]	> 100 µM
CCC1=N[C@H]2C[C@@]3(C(=O)N(OC)c4cc(OC)ccc43)[C@@H]3OC[C@H]2[C@H]1[C@H]3O	> 100 µM
CCC1=N[C@H]2C[C@@]3(C(=O)N(OC)c4ccccc43)[C@@H]3OC[C@H]2[C@@]1(O)[C@H]3OC(C)=O	36 µM
C/C=C1\CN(C)[C@H]2C[C@@]3(C(=O)N(OC)c4ccccc43)[C@H]3C[C@@H]1[C@@H]2CO3 [HUMANTENINE]	> 100 µM
